System: U2OS
Assay: Multiplex assay against U2OS
Type: toxicity, cell-based
Conditions: human
Outline: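 Imaging took place on a CQ1 microscope at 37°C and 5% CO2 once compound had been added to live cells stained at seeding with Hoechst33342, BioTracker Green Microtubule Cytoskeleton Dye, MitoTracker Red and Annexin V Alexa Fluor 680. CellPathfinder machine-learning gating classed cells as Hoechst high-intensity objects or normal cells, classed normal cells as having healthy, pyknosed or fragmented nuclei, and classed pyknosed cells as mitotic or apoptotic. Tubulin, mitochondrial-mass and membrane-permeability phenotypes are per cents of the healthy-nucleus cells.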

[1] = 12 h, 1 µM, compound concentration 1 uM, replicate 1
[2] = 12 h, 1 µM, compound concentration 1 uM, replicate 2
[3] = 12 h, 10 µM, compound concentration 10 uM, replicate 1
[4] = 12 h, 10 µM, compound concentration 10 uM, replicate 2
[5] = 24 h, 1 µM, compound concentration 1 uM, replicate 1
[6] = 24 h, 1 µM, compound concentration 1 uM, replicate 2
[7] = 24 h, 10 µM, compound concentration 10 uM, replicate 1
[8] = 24 h, 10 µM, compound concentration 10 uM, replicate 2
[9] = 48 h, 1 µM, compound concentration 1 uM, replicate 1
[10] = 48 h, 1 µM, compound concentration 1 uM, replicate 2
[11] = 48 h, 10 µM, compound concentration 10 uM, replicate 1
[12] = 48 h, 10 µM, compound concentration 10 uM, replicate 2

COC[C@@H](c1ccc(C(F)(F)F)cc1)N1CCN(C2(C)CCN(C(=O)c3c(C)ncnc3C)CC2)C[C@@H]1C.O=C(O)/C=C\C(=O)O [VICRIVIROC MALEATE]
Population Apoptotic (%) [1]: 82% | Population Fragmented Nuclei (%) [1]: 34% | Population Healthy Nuclei (%) [1]: 54% | Population Hoechst High Intensity Objects (%) [1]: 4% | Population Membrane Permeable-Phenotype (%) [1]: 8% | Population Mitochondria Different-Phenotype (%) [1]: 4% | Population Mitotic Cells (%) [1]: 17% | Population Normal (%) [1]: 95% | Population Pyknosed Nuclei (%) [1]: 11% | Population Tubulin-Different-Phenotype (%) [1]: 3% | Total Cell Count [1]: 261 | Population Apoptotic (%) [2]: 81% | Population Fragmented Nuclei (%) [2]: 21% | Population Healthy Nuclei (%) [2]: 67% | Population Hoechst High Intensity Objects (%) [2]: 2% | Population Membrane Permeable-Phenotype (%) [2]: 11% | Population Mitochondria Different-Phenotype (%) [2]: 14% | Population Mitotic Cells (%) [2]: 18% | Population Normal (%) [2]: 97% | Population Pyknosed Nuclei (%) [2]: 10% | Population Tubulin-Different-Phenotype (%) [2]: 7% | Total Cell Count [2]: 105 | Population Apoptotic (%) [3]: 86% | Population Fragmented Nuclei (%) [3]: 26% | Population Healthy Nuclei (%) [3]: 65% | Population Hoechst High Intensity Objects (%) [3]: 1% | Population Membrane Permeable-Phenotype (%) [3]: 13% | Population Mitochondria Different-Phenotype (%) [3]: 3% | Population Mitotic Cells (%) [3]: 13% | Population Normal (%) [3]: 98% | Population Pyknosed Nuclei (%) [3]: 8% | Population Tubulin-Different-Phenotype (%) [3]: 3% | Total Cell Count [3]: 270 | Population Apoptotic (%) [4]: 33% | Population Fragmented Nuclei (%) [4]: 28% | Population Hoechst High Intensity Objects (%) [4]: 2% | Population Membrane Permeable-Phenotype (%) [4]: 5% | Population Mitochondria Different-Phenotype (%) [4]: 6% | Population Mitotic Cells (%) [4]: 66% | Population Normal (%) [4]: 97% | Population Pyknosed Nuclei (%) [4]: 6% | Population Tubulin-Different-Phenotype (%) [4]: 6% | Total Cell Count [4]: 91 | Population Apoptotic (%) [5]: 77% | Population Fragmented Nuclei (%) [5]: 25% | Population Healthy Nuclei (%) [5]: 67% | Population Hoechst High Intensity Objects (%) [5]: 3% | Population Membrane Permeable-Phenotype (%) [5]: 5% | Population Mitochondria Different-Phenotype (%) [5]: 3% | Population Mitotic Cells (%) [5]: 22% | Population Normal (%) [5]: 96% | Population Pyknosed Nuclei (%) [5]: 7% | Population Tubulin-Different-Phenotype (%) [5]: 2% | Total Cell Count [5]: 301 | Population Apoptotic (%) [6]: 93% | Population Fragmented Nuclei (%) [6]: 20% | Population Healthy Nuclei (%) [6]: 64% | Population Hoechst High Intensity Objects (%) [6]: 4% | Population Membrane Permeable-Phenotype (%) [6]: 10% | Population Mitochondria Different-Phenotype (%) [6]: 14% | Population Mitotic Cells (%) [6]: 6% | Population Normal (%) [6]: 95% | Population Pyknosed Nuclei (%) [6]: 15% | Population Tubulin-Different-Phenotype (%) [6]: 10% | Total Cell Count [6]: 111 | Population Apoptotic (%) [7]: 80% | Population Fragmented Nuclei (%) [7]: 25% | Population Healthy Nuclei (%) [7]: 68% | Population Hoechst High Intensity Objects (%) [7]: 1% | Population Membrane Permeable-Phenotype (%) [7]: 3% | Population Mitochondria Different-Phenotype (%) [7]: 3% | Population Mitotic Cells (%) [7]: 19% | Population Normal (%) [7]: 98% | Population Pyknosed Nuclei (%) [7]: 6% | Population Tubulin-Different-Phenotype (%) [7]: 2% | Total Cell Count [7]: 326 | Population Apoptotic (%) [8]: 83% | Population Membrane Permeable-Phenotype (%) [8]: 4% | Population Mitochondria Different-Phenotype (%) [8]: 2% | Population Mitotic Cells (%) [8]: 16% | Population Tubulin-Different-Phenotype (%) [8]: 7% | Total Cell Count [8]: 99 | Population Apoptotic (%) [9]: 78% | Population Fragmented Nuclei (%) [9]: 20% | Population Healthy Nuclei (%) [9]: 68% | Population Hoechst High Intensity Objects (%) [9]: 3% | Population Membrane Permeable-Phenotype (%) [9]: 3% | Population Mitochondria Different-Phenotype (%) [9]: 2% | Population Mitotic Cells (%) [9]: 21% | Population Normal (%) [9]: 96% | Population Pyknosed Nuclei (%) [9]: 10% | Population Tubulin-Different-Phenotype (%) [9]: 1% | Total Cell Count [9]: 416 | Population Apoptotic (%) [10]: 93% | Population Fragmented Nuclei (%) [10]: 25% | Population Healthy Nuclei (%) [10]: 62% | Population Hoechst High Intensity Objects (%) [10]: 1% | Population Membrane Permeable-Phenotype (%) [10]: 13% | Population Mitochondria Different-Phenotype (%) [10]: 11% | Population Mitotic Cells (%) [10]: 6% | Population Normal (%) [10]: 98% | Population Pyknosed Nuclei (%) [10]: 11% | Population Tubulin-Different-Phenotype (%) [10]: 10% | Total Cell Count [10]: 142 | Population Apoptotic (%) [11]: 80% | Population Fragmented Nuclei (%) [11]: 19% | Population Healthy Nuclei (%) [11]: 70% | Population Hoechst High Intensity Objects (%) [11]: 2% | Population Membrane Permeable-Phenotype (%) [11]: 3% | Population Mitochondria Different-Phenotype (%) [11]: 2% | Population Mitotic Cells (%) [11]: 20% | Population Normal (%) [11]: 97% | Population Pyknosed Nuclei (%) [11]: 9% | Population Tubulin-Different-Phenotype (%) [11]: 1% | Total Cell Count [11]: 437 | Population Apoptotic (%) [12]: 93% | Population Fragmented Nuclei (%) [12]: 18% | Population Healthy Nuclei (%) [12]: 68% | Population Hoechst High Intensity Objects (%) [12]: 5% | Population Mitochondria Different-Phenotype (%) [12]: 6% | Population Mitotic Cells (%) [12]: 6% | Population Normal (%) [12]: 94% | Population Pyknosed Nuclei (%) [12]: 12% | Population Tubulin-Different-Phenotype (%) [12]: 6% | Total Cell Count [12]: 140
